Series [1] concerns the target human CD36 (CD36-overexpressing HeLa cells) (Homo sapiens, UniProt P16671). The series is described as follows: Competition with Alexa-Fluor-488 oxLDL uptake in CD36-overexpressing HeLa cells. In kind it is cell-based.
The nature of series [2]: Liver toxicity by serum transaminases in 5/6Nx+AngII mice. To be noted: mice 5/6Nx+AngII treated with 5A 5 mg/kg/day, 4 weeks. Format: in vivo, mouse. In short, it runs like this:
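C57BL/6 mice underwent 5/6 nephrectomy: left kidney resection at week −1, then right nephrectomy at week 0. Animals were kept if the resected-to-removed kidney weight ratio was 0.5–0.65. Buprenorphine was given at 0.1 mg/kg after surgery and 0.05 mg/kg at 18 h. Val5-AngII (0.75 µg/kg/min, in sterile water) and 5A (5 mg/kg/day) were infused by separate subcutaneous osmotic mini-pumps placed at right nephrectomy.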

Where no end group is shown, it is not given here.

Sequence of human CD36 (CD36-overexpressing HeLa cells) (P16671 whole entry): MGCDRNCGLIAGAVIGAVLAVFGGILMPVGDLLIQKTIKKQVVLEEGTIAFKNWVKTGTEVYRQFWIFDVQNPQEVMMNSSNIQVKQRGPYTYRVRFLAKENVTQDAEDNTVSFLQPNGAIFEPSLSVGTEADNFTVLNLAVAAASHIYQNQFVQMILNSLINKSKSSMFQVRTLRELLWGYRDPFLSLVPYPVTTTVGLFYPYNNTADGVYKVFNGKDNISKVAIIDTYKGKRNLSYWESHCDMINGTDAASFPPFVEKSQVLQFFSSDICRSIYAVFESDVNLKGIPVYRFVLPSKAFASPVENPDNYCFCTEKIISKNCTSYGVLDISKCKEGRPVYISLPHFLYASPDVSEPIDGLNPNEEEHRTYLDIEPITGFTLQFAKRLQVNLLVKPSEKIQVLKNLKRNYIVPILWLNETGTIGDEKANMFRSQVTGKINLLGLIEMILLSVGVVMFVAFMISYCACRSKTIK

Usually IC50 stands for the concentration that inhibits the measured activity by half. As usually defined, the Ki is the equilibrium dissociation constant of an inhibitor or competing ligand from its target. Low values mean higher affinity, high ones lower affinity. In series [1], “DWLKAFYDKVAEKLKEAFPDWAKAAYDKAAEKAKEAA [5A]” showed an IC50 of 7.5 µM and a Ki of 1.45 µM. Besides, the “Liver toxicity, serum transaminases” value in series [2] is reported as “did not have liver toxicity”.
